Source: PubChem
Only some compounds are listed: those with a hit (about 4.9% of all), similar ones and a draw of the others.
STAT1 inh: reduces IFN-gamma driven STAT1 reporter signal. 200,000 compounds, 0.35% hits. AID 920. NIH 3T3 STAT1-luciferase reporter, luminescence. inhibition, % at 5.5 µM;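 active means inhibition above a set limit, the mean inhibition across all tested compounds plus 3 SD, cut at about 34% in these data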;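 further: 0% = IFN-gamma with DMSO and 100% = IFN-gamma with 300 µM nifuroxazide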
APP 5'UTR act: APP 5'UTR luciferase reporter activation | SH-SY5Y APP 5'UTR luciferase reporter, luminescence; zero percent = DMSO vehicle wells | activation, % at 2 µM | 190,000 compounds, 1% hits;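 active means activation above a set limit, based on mean plus 3 SD of controls, cut at about 140% in these data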
STAT1 act: STAT1 signaling activation. NIH 3T3 STAT1-luciferase reporter, IFN-gamma, luminescence; 100% = IFN-gamma alone, no compound. activation (% of control), % at 5.5 µM. 200,000 compounds, 2.6% hits;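 active means activation above the screen-wide mean activation plus 3 SD, cut at about 130% in these data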;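 further: raw ratio to IFN-gamma control signal so 100% means no change and 0% no light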
STAT3 blocker: inhibitors of IL-6 induced STAT3 signaling; U3A cells, IL-6 STAT3-luciferase reporter, luminescence; host cell line lacks STAT1; inhibition, % at 5.5 µM; 190,000 compounds, 0.89% hits;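 active means inhibition above the mean inhibition across all screened compounds plus 3 SD, cut at about 44% in these data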;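 further: 0% = DMSO only wells and 100% = 100 µM nifuroxazide control wells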
NF-kB neuron act: NF-kB expression increase, human neuronal cells; NF-kB reporter expression; hits give high values; fold change at 12.5 µM; 190,000 compounds, 1.6% hits; in the data active means fold change above about 3.3
STAT3 activator: increases IL-6 driven STAT3 reporter signal; U3A cells, IL-6 STAT3-luciferase reporter, luminescence; 100% = signal with IL-6 EC80 alone; activation (% of control), % at 5.6 µM; 190,000 compounds, 0.91% hits;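 active means activation above the screen-wide mean of compound activation plus 3 SD, cut at about 130% in these data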;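 further: 0% = background luminescence of wells with medium and substrate only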
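System – human U3A cells carrying STAT3-luciferase construct · Probe or stimulus – Interleukin-6, 33 ng/mL · Schedule – compound 1 h, then IL-6 6 h at 37 °C · Signal – luminescence from STAT3-driven luciferase reporter · Evaluation – percent of IL-6-only median luminescence · Benchmarks – IL-6-only high control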
* marks the source's active call; other numbers are inactive results.

Nc1ccc2nn(-c3cccc4ccccc34)nc2c1 was read as STAT1 inh 6, APP 5'UTR act -10, STAT1 act 94, STAT3 blocker 19, NF-kB neuron act 1.1 and STAT3 activator 91.
`O=C(O/N=C1/CCSc2ccccc21)c1ccc(F)cc1` gave STAT1 inh -4, APP 5'UTR act 2, STAT1 act 104, STAT3 blocker -38, NF-kB neuron act 1.2 and STAT3 activator 135*.
Screening Cc1ccc(NC(=O)Nc2nnc(-c3ccccc3)o2)cc1 returned STAT1 inh -22, APP 5'UTR act 30, STAT1 act 119, STAT3 blocker 9, NF-kB neuron act 2.1 and STAT3 activator 97.
O=C(Oc1ccccc1)c1cc2ccccc2o1 was read as STAT1 inh 2, APP 5'UTR act -4, STAT1 act 98, STAT3 blocker 2, NF-kB neuron act 0.92 and STAT3 activator 103.
Screening CN(CCC#N)CC(=O)Nc1ccc(S(N)(=O)=O)cc1 returned STAT1 inh 4, APP 5'UTR act -5, STAT1 act 94, STAT3 blocker -2, NF-kB neuron act 1.2 and STAT3 activator 106.
O=[N+]([O-])c1ccc(-c2cn(-c3ccccc3)c(=S)[nH]2)cc1 was read as STAT1 inh -34, APP 5'UTR act 40, STAT1 act 131*, STAT3 blocker -7, NF-kB neuron act 1.1 and STAT3 activator 106.
Cc1ccc2[nH]c3c(c2c1)CN(C(=O)CN1CCCc2ccccc21)CC3 was read as STAT1 inh -1, APP 5'UTR act -2, STAT1 act 99, STAT3 blocker -35, NF-kB neuron act 0.83 and STAT3 activator 133*.
`COC(=O)c1c(NC(C)=O)sc(C(=O)Nc2ccccc2F)c1C` gave STAT1 inh -17, APP 5'UTR act 2, STAT1 act 117, STAT3 blocker 14, NF-kB neuron act 1.2 and STAT3 activator 90.
For CCOc1cc(CNc2ccc(N(C)C)cc2)cc(Br)c1OCC(=O)NC(C)(C)C the results were STAT1 inh -50, APP 5'UTR act 105, STAT1 act 145*, STAT3 blocker -5, NF-kB neuron act 0.44 and STAT3 activator 109.
CC(=O)NS(=O)(=O)c1ccc(NC(=S)NC(=O)Cc2ccccc2)cc1 was read as STAT1 inh 0, APP 5'UTR act -13, STAT1 act 99, STAT3 blocker 3, NF-kB neuron act 1.2 and STAT3 activator 101.
`COc1ccc(-c2cc(COc3ccccc3)on2)cc1` gave STAT1 inh -46, APP 5'UTR act 25, STAT1 act 140*, STAT3 blocker 10, NF-kB neuron act 2.2 and STAT3 activator 101.
For COc1cccc(CN=C2Nc3ccccc3CS2)c1 the results were STAT1 inh -50, APP 5'UTR act 111, STAT1 act 147*, STAT3 blocker -4, NF-kB neuron act 3.9* and STAT3 activator 111.
Screening CS(=O)(=O)Oc1ccc(/C=N/NC(=O)c2ccncc2)cc1 returned STAT1 inh -6, APP 5'UTR act -1, STAT1 act 105, STAT3 blocker -8, NF-kB neuron act 0.93 and STAT3 activator 105.
CSc1ccc(-c2cc(=O)c3ccccc3o2)cc1 was read as STAT1 inh -37, APP 5'UTR act 142*, STAT1 act 134*, STAT3 blocker -45, NF-kB neuron act 3.1 and STAT3 activator 141*.
CCSc1nc2ccc(C)cc2cc1C#N was read as STAT1 inh -6, APP 5'UTR act 23, STAT1 act 105, STAT3 blocker 8, NF-kB neuron act 1.4 and STAT3 activator 98.
Screening CCCCCCOc1ccc(OC(=O)c2ccncc2)cc1 returned STAT1 inh -2, APP 5'UTR act 3, STAT1 act 96, STAT3 blocker 15, NF-kB neuron act 9.9* and STAT3 activator 91.
`CC(C)c1ccc(-c2nnc(N)s2)cc1` gave STAT1 inh -37, APP 5'UTR act 62, STAT1 act 133*, STAT3 blocker 8, NF-kB neuron act 3.8* and STAT3 activator 96.
For CC(c1ccon1)N(C)Cc1cn(Cc2ccccc2)nc1-c1ccc2c(c1)OCO2 (stereo not drawn) the results were STAT1 inh -3, APP 5'UTR act -14, STAT1 act 102, STAT3 blocker 0, NF-kB neuron act 0.67 and STAT3 activator 104.
